Measurements as given in paper PMC9064907 (RSC Advances, 2019).
Like-named read-outs stand apart in the source and are kept apart here.

Tests used:
[1] = tested on: HCT-116 (human colorectal carcinoma); test: MTT cytotoxicity assay, HCT-116; type: cell-based; conditions: for IC50: read-out: IC50 (µM) ± SD HCT-116; for Therapeutic index (TI) HCT-116: TI = IC50 against normal cells (RPE-1)/IC50 against cancer cells (HCT-116)
Summary of the method: (§1)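 Cells were kept in DMEM with 10% heat-inactivated FBS and penicillin/streptomycin at 37 °C under 5% CO2. MTT (2.5 mg mL−1) was added for 4 h, formazan dissolved in DMSO and A570 read. Viability is % of untreated control. Triplicates were repeated on three days; mean ± SD; IC50 by probit analysis.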

[2] = tested on: RPE-1 (human normal Retina pigmented epithelium); test: MTT cytotoxicity assay, RPE-1 normal cells; type: cell-based; conditions: read-out: IC50 (µM) ± SD RPE-1
Summary of the method: as §1

[3] = tested on: MCF-7 (human breast adenocarcinoma); test: MTT cytotoxicity assay, MCF-7; type: cell-based; conditions: for IC50: read-out: IC50 (µM) ± SD MCF-7; for Therapeutic index (TI) MCF-7: TI = IC50 against normal cells (RPE-1)/IC50 against cancer cells (MCF-7)
Summary of the method: as §1

[4] = tested on: MCF-7 cells; test: Apoptosis detection by fluorescent Hoechst 33258 staining; type: cell-based, human; conditions: MCF-7, treated at IC50 (2: 18.7 µM; 14: 15.6 µM), 24 h
[5] = tested on: MCF-7 cells; test: Apoptosis quantification by flow cytometry; type: cell-based, human; conditions: MCF-7, treated at IC50 (2: 18.7 µM; 14: 15.6 µM), 24 h; for apoptosis percentage, early apoptosis: control 1.84 ± 0.63; for apoptosis percentage, late apoptosis: control 2.94 ± 0.5%
[6] = MTT assay, 48 h, normal RPE-1 cells

SMILES	IC50 ([1]; Homo sapiens, HCT-116, 48 h) [µM]	Therapeutic index (TI) HCT-116 [1]	IC50 ([2]; Homo sapiens, RPE-1, 48 h) [µM]	IC50 ([3]; Homo sapiens, MCF7, 48 h) [µM]	Therapeutic index (TI) MCF-7 [3]	Nuclear morphological changes (Hoechst 33258) [4]	apoptosis percentage, early apoptosis [5] [%]	apoptosis percentage, late apoptosis [5] [%]	IC50 ([1]; MTT assay, 48 h, HCT-116) [µM]	IC50 [2, 6] [µM]	IC50 ([3]; MTT assay, 48 h, MCF-7) [µM]
CSc1nc(N)n(-c2ccc(C(=O)O)cc2)n1 [Compound 1, 4-(5-Amino-3-(methylthio)-1H-1,2,4-triazol-1-yl)benzoic acid]	41.8 ± 6.5	1.5	61 ± 13.9	32.9 ± 5.3	1.9	–	–	–	–	–	–
Nc1nc(Oc2ccccc2)nn1-c1ccc(C(=O)O)cc1 [Compound 2, 4-(5-Amino-3-phenoxy-1H-1,2,4-triazol-1-yl)benzoic acid]	25.7 ± 4.1	2.4	61.2 ± 10.9	18.7 ± 3.5	3.3	DNA fragmentation and typical marks of apoptosis are evident	17.82 ± 1.30	24.91 ± 1.98	–	–	–
CSc1nc(/N=C/c2cc(C)ccc2O)n(-c2ccc(C(=O)O)cc2)n1 [Compound 3, (E)-4-(5-((2-Hydroxy-5-methylbenzylidene)amino)-3-(methylthio)-1H-1,2,4-triazol-1-yl)benzoic acid]	36 ± 6.1	1.2	43.9 ± 10.5	23.9 ± 1.6	1.8	–	–	–	–	–	–
COc1ccc(O)c(/C=N/c2nc(SC)nn2-c2ccc(C(=O)O)cc2)c1 [Compound 4, (E)-4-(5-((2-Hydroxy-5-methoxybenzylidene)amino)-3-(methylthio)-1H-1,2,4-triazol-1-yl)benzoic acid]	35.2 ± 5.2	1.6	55.3 ± 11.1	27.3 ± 4.2	2.0	–	–	–	–	–	–
CSc1nc(/N=C/c2cc([N+](=O)[O-])ccc2O)n(-c2ccc(C(=O)O)cc2)n1 [Compound 5, (E)-4-(5-((2-Hydroxy-5-nitrobenzylidene)amino)-3-(methylthio)-1H-1,2,4-triazol-1-yl)benzoic acid]	24 ± 4.5	2.5	60.2 ± 12.8	20 ± 4.1	3.0	–	–	–	–	–	–
CSc1nc(/N=C/c2cc(Br)ccc2O)n(-c2ccc(C(=O)O)cc2)n1 [Compound 6, (E)-4-(5-((5-Bromo-2-hydroxybenzylidene)amino)-3-(methylthio)-1H-1,2,4-triazol-1-yl)benzoic acid]	37.6 ± 6.4	1.6	59.4 ± 11.7	31.3 ± 5.1	1.9	–	–	–	–	–	–
COc1cc(/C=N/c2nc(SC)nn2-c2ccc(C(=O)O)cc2)ccc1O [Compound 7, (E)-4-(5-((4-Hydroxy-3-methoxybenzylidene)amino)-3-(methylthio)-1H-1,2,4-triazol-1-yl)benzoic acid]	29.8 ± 4.2	2.1	61.1 ± 12.5	29.4 ± 5.3	2.1	–	–	–	–	–	–
CSc1nc(/N=C/c2cccc(O)c2)n(-c2ccc(C(=O)O)cc2)n1 [Compound 8, (E)-4-(5-((3-Hydroxybenzylidene)amino)-3-(methylthio)-1H-1,2,4-triazol-1-yl)benzoic acid]	34.6 ± 6.1	2.0	70.1 ± 15.3	31.2 ± 5.6	2.2	–	–	–	–	–	–
CSc1nc(/N=C/c2ccc(O)cc2)n(-c2ccc(C(=O)O)cc2)n1 [Compound 9, (E)-4-(5-((4-Hydroxybenzylidene)amino)-3-(methylthio)-1H-1,2,4-triazol-1-yl)benzoic acid]	39.1 ± 5.6	1.7	68 ± 16.7	34.8 ± 5.5	2.0	–	–	–	–	–	–
Cc1ccc(O)c(/C=N/c2nc(Oc3ccccc3)nn2-c2ccc(C(=O)O)cc2)c1 [Compound 10, (E)-4-(5-((2-Hydroxy-5-methylbenzylidene)amino)-3-phenoxy-1H-1,2,4-triazol-1-yl)benzoic acid]	33.7 ± 5.2	2.2	74 ± 16.5	30.3 ± 5.3	2.4	–	–	–	–	–	–
COc1ccc(O)c(/C=N/c2nc(Oc3ccccc3)nn2-c2ccc(C(=O)O)cc2)c1 [Compound 11, (E)-4-(5-((2-Hydroxy-5-methoxybenzylidene)amino)-3-phenoxy-1H-1,2,4-triazol-1-yl)benzoic acid]	33.1 ± 4.4	1.8	58.5 ± 10.7	27.5 ± 4.1	2.1	–	–	–	–	–	–
O=C(O)c1ccc(-n2nc(Oc3ccccc3)nc2/N=C/c2cc([N+](=O)[O-])ccc2O)cc1 [Compound 12, (E)-4-(5-((2-Hydroxy-5-nitrobenzylidene)amino)-3-phenoxy-1H-1,2,4-triazol-1-yl)benzoic acid]	26.8 ± 4.5	2.3	62.8 ± 13.9	21.6 ± 3.1	2.9	–	–	–	–	–	–
CSc1nc(NC(=S)NCc2ccccc2)n(-c2ccc(C(=O)O)cc2)n1 [Compound 13, 4-(3-(Methylthio)-5-(3-benzylylthioureido)-1H-1,2,4-triazol-1-yl)benzoic acid]	–	2.1	–	–	2.7	–	–	–	30.1 ± 4.1	63.9 ± 13.5	23.4 ± 4.6
CSc1nc(NC(=S)NCCc2ccccc2)n(-c2ccc(C(=O)O)cc2)n1 [Compound 14, 4-(3-(Methylthio)-5-(3-phenethylthioureido)-1H-1,2,4-triazol-1-yl)benzoic acid]	28.3 ± 5.2	1.6	45.8 ± 8.9	15.6 ± 2.2	2.9	DNA fragmentation and typical marks of apoptosis are evident	29.11 ± 1.44	45.47 ± 2.10	–	–	–
O=C(O)c1ccc(-n2nc(Oc3ccccc3)nc2NC(=S)NCc2ccccc2)cc1 [Compound 15, 4-(5-(3-Benzylylthioureido)(3-phenoxy)-1H-1,2,4-triazol-1-yl)benzoic acid]	–	3.8	–	–	3.8	–	–	–	23.9 ± 4.5	91.6 ± 15.9	24 ± 4.3
COC(=O)c1ccc(-n2nc(SC)nc2N)cc1 [Compound 16, methyl 4-(5-amino-3-(methylthio)-1H-1,2,4-triazol-1-yl)benzoate]	37.3 ± 6.1	1.0	39.1 ± 9.9	23.4 ± 3.5	1.7	–	–	–	–	–	–
CS(=O)(=O)c1nc(N)n(-c2ccc(C(=O)O)cc2)n1 [Compound 17, 4-(5-amino-3-(methylsulfonyl)-1H-1,2,4-triazol-1-yl) benzoic acid]	34.2 ± 5.2	1.4	48.5 ± 9.8	21.9 ± 4.2	2.2	–	–	–	–	–	–
COc1cccc2c1C(=O)c1c(O)c3c(c(O)c1C2=O)C[C@@](O)(C(=O)CO)C[C@@H]3O[C@H]1C[C@H](N)[C@H](O)[C@H](C)O1 [Doxorubicin, reference compound]	22.6 ± 3.9	2.8	64 ± 13.2	19.7 ± 3.1	3.3	–	–	–	–	–	–
